In ChEMBL document CHEMBL3271963, “Relationship between analgetic ED50 dose and time-course brain levels N-alkylnormeperidine homologues” (J Med Chem, 1976):

Assays:
[1] = test system: Mus musculus; assay: Analgetic potency in iv dosed Swiss-Webster mouse relative to meperidine; format: functional
[2] = test system: Mus musculus; assay: Analgetic potency in iv dosed Swiss-Webster mouse; format: functional
[3] = test system: Liver; assay: Drug metabolism in iv dosed Swiss-Webster mouse liver measured per gram of tissue over 5 to 45 mins; format: ADME, organism-based; details: in vivo
How it was run: (§1)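 Mice received a single iv bolus of the ³H-labelled N-alkylnormeperidine into the lateral tail vein (0.033 ml/10 g), with 6 animals per time point. Livers were taken at 5, 10, 20, 30 and 45 min, homogenised in 0.01 N HCl, and spiked with unlabelled parent, normeperidine and a [¹⁴C] internal standard. Samples were basified to pH 12, extracted into C₆H₆ and separated by TLC. Parent and normeperidine were quantified by ³H/¹⁴C ratio, corrected for 5.8% (v/w) residual blood, and integrated over 5–45 min.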

[4] = test system: Brain; assay: Drug uptake in iv dosed Swiss-Webster mouse brain measured per gram of tissue; format: ADME, organism-based; details: in vivo
How it was run: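 Mice received a single iv bolus of the ³H-labelled compound into the tail vein (0.033 ml/10 g). Whole brains were removed at 5, 10, 20, 30 and 45 min (n = 6 per point) and homogenised in 0.01 N HCl with unlabelled carriers and a [¹⁴C]-N-butylnormeperidine internal standard. Samples were basified to pH 12, extracted into benzene and run on TLC. Levels came from ³H/¹⁴C ratios against a standard curve, expressed per gram, with area under the concentration-time curve.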

[5] = test system: Liver; assay: Drug metabolism in iv dosed Swiss-Webster mouse liver assessed as norme-peridine concentration measured per gram of tissue over 5 to 45 mins; format: ADME, organism-based; details: in vivo; how it was run: as §1

Row | Compound | Ratio [1] | ED50 [2] | Drug metabolism [3] | Drug uptake [4] | Drug metabolism [5]
1 | CCCN1CCC(C(=O)OCC)(c2ccccc2)CC1.Cl | 0.7 | 45.9 µmol/kg | 263.3 nmol·min | 828 nmol·min/g | 917.7 nmol·min
2 | CCCCCCN1CCC(C(=O)OCC)(c2ccccc2)CC1.Cl | 8.8 | 3.7 µmol/kg | 153.3 nmol·min | 126 nmol·min/g | 17.9 nmol·min
3 | CCOC(=O)C1(c2ccccc2)CCN(C)CC1.Cl [MEPERIDINE HYDROCHLORIDE] |  | 32.8 µmol/kg | 926.7 nmol·min |  | 1733.1 nmol·min
4 | CCCCN1CCC(C(=O)OCC)(c2ccccc2)CC1.Cl | 1.7 | 19.1 µmol/kg | 83.8 nmol·min | 274 nmol·min/g | 121.7 nmol·min
